AHR act – AHR activators, primary screen, cell-based, luminescence, luciferase reporter, human. AHR-responsive luciferase reporter cells. Aryl hydrocarbon receptor (Homo sapiens), P35869. AID 2796, 2010. activation, % at 5 µM. hit rate 2.5% among 320,000; in the data active = activation above about 47%;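 note: 0% = vehicle wells and 100% = reference agonist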
Target sequence (P35869 whole entry, looked up): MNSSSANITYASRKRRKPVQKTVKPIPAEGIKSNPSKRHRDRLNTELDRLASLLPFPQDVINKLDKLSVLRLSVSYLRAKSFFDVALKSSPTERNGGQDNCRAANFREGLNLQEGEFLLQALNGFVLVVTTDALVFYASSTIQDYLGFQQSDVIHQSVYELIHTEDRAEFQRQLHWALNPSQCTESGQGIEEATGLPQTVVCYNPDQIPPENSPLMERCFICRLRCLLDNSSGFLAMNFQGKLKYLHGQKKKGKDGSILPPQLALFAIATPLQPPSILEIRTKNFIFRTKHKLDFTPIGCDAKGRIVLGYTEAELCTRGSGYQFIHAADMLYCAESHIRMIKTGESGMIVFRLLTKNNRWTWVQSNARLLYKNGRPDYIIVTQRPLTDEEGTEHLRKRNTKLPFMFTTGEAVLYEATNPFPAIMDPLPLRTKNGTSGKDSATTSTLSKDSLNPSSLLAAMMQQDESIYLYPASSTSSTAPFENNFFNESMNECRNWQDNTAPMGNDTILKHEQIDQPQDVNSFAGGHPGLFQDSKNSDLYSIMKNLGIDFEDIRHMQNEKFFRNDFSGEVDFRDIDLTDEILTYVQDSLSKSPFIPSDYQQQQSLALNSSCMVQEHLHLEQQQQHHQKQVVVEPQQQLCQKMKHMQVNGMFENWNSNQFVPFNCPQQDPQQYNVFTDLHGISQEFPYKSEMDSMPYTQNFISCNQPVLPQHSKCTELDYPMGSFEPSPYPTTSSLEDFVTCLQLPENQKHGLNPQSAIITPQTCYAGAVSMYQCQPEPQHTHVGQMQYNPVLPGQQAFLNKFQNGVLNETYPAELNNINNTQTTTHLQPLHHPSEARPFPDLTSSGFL
HTR2A ag – mouse Htr2a agonists via beta-arrestin recruitment, primary screen, cell-based, luminescence; 5-hydroxytryptamine receptor 2A (Mus musculus), P35363; CHO-K1 mHTR2A beta-arrestin complementation; percent of 30 µM serotonin response; activation, % at 7.6 µM; hit rate 0.66% among 360,000;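 active = activation above a run cutoff, the mean activation of all tested compounds plus 3 SD, cut at about 14% in these data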;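 note: 0% = plate median of compound wells and 100% = 30 µM serotonin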
MC4R antagonist – MC4R antagonists of cAMP signaling, primary screen, cell-based, TR-FRET, antagonist arm of biased-ligand search | hit rate 0.48% among 360,000 | MC4R-expressing cells, MTII-stimulated cAMP, LANCE TR-FRET | inhibition, % at 6.5 µM | AID 540295, 2011 | Melanocortin receptor 4 (Homo sapiens), P32245;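 active = inhibition above its plate's cutoff, the mean of tested wells on that plate plus 3 SD, cut at about 29% in these data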;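 note: 0% = Melanotan II alone and 100% = Melanotan II plus saturating MCL0020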
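system = U2OS cells with stable human MC4R expression | also added = Melanotan II challenge after compound preincubation | dosing = one concentration, 6.5 µM nominal | incubation = compound 30 min, challenge 1 h, detection 1 h | measured by = TR-FRET with Eu-cAMP and labeled anti-cAMP, 671 nm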
FXN GAA850 act – FXN promoter activators, primary screen, cell-based, luciferase luminescence, HEK293 lucGAA850; hit rate 0.56% among 360,000; HEK293 lucGAA850 FXN promoter luciferase reporter, 24 h; percent of 10 µM SAHA response; AID 540364, 2011; activation, % at 6 µM;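 active = activation above the average of all compounds screened plus 3 SD, cutoff fixed separately per campaign, cut at about 7.5% in these data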;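 note: 0% = DMSO wells and 100% = 10 µM SAHA wells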
MC4R barr agon – MC4R agonists recruiting beta-arrestin, primary screen, cell-based, luminescence, agonist arm of biased-ligand search; Melanocortin receptor 4 (Homo sapiens), P32245; U2OS MC4R beta-arrestin complementation; percent of melanotan II response, DMSO zero; activation, % at 8.9 µM; hit rate 0.98% among 360,000;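 active = activation above a per-plate cutoff, the mean activation of sample wells on that plate plus 3 SD, cut at about 8% in these data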
MC4R barr conf – MC4R beta-arrestin agonists, retest, confirmation, cell-based, luminescence, U2OS; shares compounds with MC4R barr agon; U2OS MC4R beta-arrestin recruitment; scaled DMSO 0%, Melanotan II 100%; activation, % at 8.9 µM; hit rate 31% among 2,400; AID 602192, 2012;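 active = mean activation across replicates above the hit cutoff set in the earlier primary screen, cut at about 8% in these data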
MOR DOR agonist – agonists of MOR-DOR heterodimerization, counter-screen for MC4R biased agonist project, cell-based, luminescence; shares compounds with MC4R barr agon; U2OS PathHunter beta-arrestin, beta-gal luminescence; percent of deltorphin B response, DMSO zero; activation, % at 9.2 µM; hit rate 5.8% among 2,400; AID 602194, 2012;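 active = mean activation across replicates exceeds the hit threshold derived in the earlier primary screen, cut at about 18% in these data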;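 note: 100% = deltorphin B at 0.9 µM final and 0% = DMSO alone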
Active calls of the source: *; . = not tested or not shown; ! = not confirmed by another sample. Sampled rows, rich in hits. Any-hit rate of the full collection: about 4.7%.

SMILES	AHR act	HTR2A ag	MC4R antagonist	FXN GAA850 act	MC4R barr agon	MC4R barr conf	MOR DOR agonist
CCC(=O)C(C#N)(c1ccc(OC)c(OC)c1)C(C)C (stereo not drawn)	-4	-1	5	3	-1	.	.
CCCCCCCCCCOC(=O)Cn1c(COc2ccccc2OC)[n+](C)c2ccccc21	4	-4	-11	-2	19*	16*	29*
C=CCn1c(SCC(=O)Nc2ccc(OC)cc2)nc2ccccc2c1=O	6	1	2	-2	15*	-2	1
COc1ccc(NC(=S)N/N=C/c2cccn2Cc2ccc(F)cc2Cl)cc1	18	-3	15	-1	1	.	.
Cc1sc2ncnc(SCC(=O)c3cccs3)c2c1C	26	8	-1	5	43*	4	6
CSc1ncccc1C(=O)OCc1ccc([N+](=O)[O-])cc1	0	2	2	0	12*	1	3
CCC(C)n1c(=O)c2sccc2n2c(CCCC(=O)N3CCC(C(N)=O)CC3)nnc12 (stereo not drawn)	4	-3	-3	-2	1	.	.
COc1cccc(/C=N/NC(=O)C(=O)Nc2ccccc2OC(F)(F)C(F)F)c1	1	-4	-1	0	16*	3	6
COC(=O)c1ccc(C(=O)Nc2nc3cc(N)c(C)cc3s2)cc1	6	-1	-1	1	11*	0	2
COc1ccc(OC)c(NC(=S)NC(=O)c2ccc(Br)o2)c1	21	2	12	1	11*	3	19*
Cc1ccc(S(=O)(=O)N2CCN(C(=O)Cn3c(=O)cnc4ccccc43)CC2)cc1	0	0	0	0	0	.	.
COc1ccccc1CNC(=O)c1ccccc1NC(=O)C1=C(C)OCCS1	14	7	-8	-2	-2	.	.
Cc1cc(OCC(=O)OCC(=O)NC2CCCC2)ccc1Cl	0	-9	3	1	0	.	.
COc1ccc(-c2csc(NC(=O)CCNC(=O)c3ccco3)n2)cc1	.	-6	11	0	-3	.	.
COc1ccc(/C=C/C(=O)Nc2ccc(OC)cc2[N+](=O)[O-])cc1	-2	5	-4	1	32*	7	10
Cc1ccc(-c2csc(NC(=O)c3cccc([N+](=O)[O-])c3)n2)cc1	1	3	2	-1	18*	13*	5
Cc1cc(-c2nnc(SCC(=O)Nc3nc(-c4ccccc4)cs3)o2)no1	5	-2	0	2	3	.	.
O=C(COc1cccc2ccccc12)N/N=C/C=C/c1ccccc1	6	6	3	4	9.7*	4	6
O=C(O)CCC(=O)N1CCc2c([nH]c3ccccc23)C1C(F)(F)F (stereo not drawn)	7	4	12	1	-3	.	.
COc1ccc(C(=O)CCC(=O)NCCc2c[nH]c3ccccc23)cc1	10	-4	12	0	-1	.	.
COc1cccc(-c2cnc(C(O)c3cc(C)ccc3C)[nH]2)c1 (stereo not drawn)	.	6	-2	0	-1	.	.
Cc1cccc(NC(=O)c2cc(S(=O)(=O)N3CCc4ccccc43)cn2C)c1C	3	-8	5	0	11*	4	5
C[C@H](CO)N1C[C@H](C)[C@@H](CN(C)S(=O)(=O)c2ccccc2)Oc2c(NS(=O)(=O)c3ccccc3)cccc2C1=O	-1	-3	8	0	-2	.	.
CCCCCn1c(SCC(=O)OCC)nc2cc(C(=O)NCc3ccco3)ccc2c1=O	5	-1	12	1	13*	2	31*
CC1Oc2ccccc2N(CC(=O)N2CCCCCC2)C1=O (stereo not drawn)	2	1	4	2	0	.	.
SMILES	AHR act	HTR2A ag	MC4R antagonist	FXN GAA850 act	MC4R barr agon	MC4R barr conf	MOR DOR agonist
CCn1c(SCC(=O)Nc2ccc(NC(=O)c3ccco3)c(OC)c2)nc2ccccc2c1=O	-3	4	15	1	18*	5	2
Cc1cn([C@H]2C[C@H](O)[C@@H](CCC(=O)NC(c3ccccc3)c3ccccc3)O2)c(=O)[nH]c1=O	.	1	0	0	-3	.	.
O=C(O)c1ccccc1C(c1ccccc1)c1ccccc1O (stereo not drawn)	.	2	-4	0	-1	.	.
CCC(=O)N1CCN(c2ccc(NC(=O)c3ccc4ccccc4c3)cc2)CC1	-12	-16	3	-2	17*	6	10
CCCCCCCCn1ccc(=N)cc1	-5	2	-3	-5	1	.	.
O=C(CCN1CCc2ccccc2C(c2ccccc2)C1)c1ccc2c(c1)OCCO2 (stereo not drawn)	-2	-8	24	-2	-4	.	.
COc1ccc2oc(C(=O)Nc3ccc(C)cn3)c(C)c2c1	75*	-5	-4	1	13*	6	5
O=C(/C=C/c1ccc(OC(F)F)cc1)OCC(=O)N1CCc2ccccc21	3	1	3	-1	13*	2	6
NNc1nc(Nc2ccccc2)nc(N2CCCCC2)n1	20	-13	13	2	4	.	.
O=C(O)COc1ccc2c3c(c(=O)oc2c1)CCCC3	0	0	8	-1	6	.	.
COc1cc(CNC(=O)Nc2nc(C(N)Cc3ccc(C(F)(F)F)cc3)cs2)cc(OC)c1OC (stereo not drawn)	.	13	-1	2	10*	1	4
CCOC(=O)C1CCCN(C(=O)c2ccc(F)c(C)c2)CC1 (stereo not drawn)	.	1	13	-2	2	.	.
CNC[C@H]1OCc2ccccc2-c2ccccc2C(=O)N([C@@H](C)CO)C[C@H]1C	.	3	8	-2	0	.	.
N#CC(=Cc1ccccn1)c1nc(-c2ccc(Cl)cc2)cs1	.	-4	1	5	17*	3	3
CCN(CC)c1ccc(/C=N/NC(=O)Cc2nnc(NC(=O)Nc3ccccc3)s2)cc1	24	1	1	0	11*	0	2
COc1ccc(C(C#N)CC(=O)c2ccc(OC)c(OCc3ccccc3)c2)cc1OC (stereo not drawn)	.	5	9	-1	-1	.	.
CCCn1c(=S)[nH]c2cc(C(=O)N3CCc4ccccc4C3)ccc2c1=O	1	5	9	-2	12*	-3	3
